Measurements from ChEMBL document CHEMBL5107939, “Optimization of brain-penetrant picolinamide derived leucine-rich repeat kinase 2 (LRRK2) inhibitors” (RSC Med Chem, 2021).

Experiments:
[1] = molecular target: T1, Leucine-rich repeat serine/threonine-protein kinase 2 (Homo sapiens, UniProt Q5S007, G2019S); experiment: Inhibition of human LRRK2 G2019S mutant expressed in human SH-SY5Y cells assessed as inhibition of tetracycline induced LRRK2 phosphorylation at Ser935 residue incubated for 90 mins by MSD assay; type: cell-based
Method in brief: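 SH-SY5Y neuroblastoma cells carrying LRRK2 G2019S, grown in DMEM/F-12 with GlutaMax, 10% Tet-free FBS, nonessential amino acids and pen-strep at 37 °C, 5% CO2. Expression induced with Tet (2 µg/ml) 48-72 h before treatment. Compound exposure 90 min. Lysates captured on anti-LRRK2-coated MSD plates, probed for pSer935 or total LRRK2 with Sulfo-Tag read-out. IC50 from standard 4P fit of % inhibition.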

[2] = molecular target: Dual specificity protein kinase CLK2 (Homo sapiens, UniProt P49760); experiment: Inhibition of CLK2 (unknown origin) assessed as substrate phosphorylation using coumarin and fluorescein-labeled peptide as substrate incubated for 1 hr by Z'-LYTE kinase assay
Method in brief: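 CLK2 Z'-LYTE coupled-enzyme kit format, 10-point titration from DMSO; enzyme, substrate and compound reacted 1 h at ambient temperature; after development solution, read at excitation 400 nm; activity from coumarin 445 nm/fluorescein 520 nm emission ratio.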

[3] = molecular target: T1, Leucine-rich repeat serine/threonine-protein kinase 2; experiment: Inhibition of recombinant human GST20 tagged truncated LRRK2 G2019S mutant assessed as substrate phosphorylation preincubated for 15 mins followed by substrate addition and measured after 90 mins using fluorescein-labeled LRRK2tide as substrate in presence of ATP by TR-FRET based Lanthascreen kinase activity assay
Method in brief: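 Enzyme 1.25 nM in 50 mM Tris pH 8.5, 10 mM MgCl2, 0.01% Brij-35, 1 mM EGTA, 2 mM DTT, 0.05 mM orthovanadate. Compound (top 9.99 µM in DMSO, ten-point serial dilution) preincubated 15 min at RT. […] Stopped with EDTA plus 2 nM Tb anti-pERM, 1 h RT. 520/495 nm ratio read. IC50 from 4-parameter logistic fit, mean of several runs.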

Homo sapiens = species: Homo sapiens; experiment: Selectivity ratio, ratio of IC50 for inhibition of CLK2 (unknown origin) to IC50 for inhibition of recombinant human GST20 tagged truncated LRRK2 G2019S mutant
[4] = Plasma clearance in po dosed Beagle dog and measured upto 24 hrs by LC-MS/MS analysis; type: ADME, organism-based, Canis lupus familiaris
[5] = Intrinsic clearance in po dosed Beagle dog and measured upto 24 hrs by LC-MS/MS analysis; type: ADME, organism-based, Canis lupus familiaris; conditions: in vivo
P-gp (rat Mdr1a) [6] = experiment: Substrate activity at P-gp (unknown origin) expressed in LLC-PK1 cells transfected with rat Mdr1a assessed as apparent permeability at 1 uM incubated for 3 hrs by LC-MSMS analysis; type: ADME, cell-based, Sus scrofa; conditions: pig
[7] = Plasma clearance in po dosed CD rat measured after 120 mins by LC-MS/MS analysis; type: ADME, organism-based
[8] = MRT in po dosed Beagle dog and measured upto 24 hrs by LC-MS/MS analysis; type: ADME, organism-based, Canis lupus familiaris; conditions: in vivo
P-gp (rat Mdr1a) [9] = experiment: Substrate activity at P-gp (unknown origin) expressed in LLC-PK1 cells transfected with rat Mdr1a assessed as efflux ratio of apparent permeability across basolateral to apical side to apparent permeability across apical to basolateral side at 1 uM incubated for 3 hrs by LC-MSMS analysis; type: ADME, cell-based, Sus scrofa; conditions: pig
[10] = MRT in po dosed CD rat measured after 120 mins by LC-MS/MS analysis; type: ADME, organism-based; conditions: in vivo
[11] = Intrinsic clearance in po dosed CD rat measured after 120 mins by LC-MS/MS analysis; type: ADME, organism-based; conditions: in vivo, 2 h
[12] = Brain to plasma permeability coefficient, Kp in CD rat plasma assessed as unbound fraction at 3 to 100 mg/kg, po and measured after 2 hrs by LC/MS/MS analysis; type: ADME, organism-based; conditions: in vivo, dose 3-100 mg/kg
[13] = Mutagenicity in Salmonella typhimurium TA100 at 30 to 5000 ug in presence of S9 metabolic activation system for 48 hrs by ames test; type: toxicity, Salmonella enterica subsp. enterica serovar Typhimurium; conditions: dose 30-5000 µg
Method in brief: (§1)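 Plate incorporation Ames test with S9 from phenobarbital/beta-naphthoflavone-induced male Wistar Han rat liver; 30, 100, 300, 1000, 3000, 5000 µg/plate; triplicate minimal glucose agar plates with trace histidine; 48 h at 37 °C; positive if 2-fold revertant increase over vehicle with dose relation.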

[14] = Mutagenicity in Salmonella typhimurium TA1535 at 30 to 5000 ug in presence of S9 metabolic activation system for 48 hrs by ames test; type: toxicity, Salmonella enterica subsp. enterica serovar Typhimurium; conditions: in vitro, dose 30-5000 µg; method in brief: as §1
[15] = Mutagenicity in Salmonella typhimurium TA98 at 30 to 5000 ug in presence of S9 metabolic activation system for 48 hrs by ames test; type: toxicity, Salmonella enterica subsp. enterica serovar Typhimurium; conditions: dose 30-5000 µg; method in brief: as §1
[16] = molecular target: Sodium channel protein type 5 subunit alpha (Homo sapiens, UniProt Q14524); experiment: Inhibition of human NaV1.5 expressed in HEK293 by PatchXpress automated patch clamp assay; type: cell-based
[17] = In vivo inhibition of LRRK2 in CD rat assessed as reduction in serine 935 phosphorylated LRRK2 in striatum at 10 mg/kg, po and measured after 2 hrs by MSD immunoassay; type: functional
Method in brief: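 Male CD rats (125-150 g) dosed orally with compound suspended in 10% Tween 80 (5 mL/kg) or vehicle, euthanized by CO2 2 h later; striatum dissected, frozen on dry ice; pSer935 LRRK2 measured by MSD immunoassay as pSer935/total LRRK2 ratio, mean ± S.E.M.; one-way ANOVA with Dunnett's post hoc test.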

T1 sequence (Q5S007 whole entry G2019S): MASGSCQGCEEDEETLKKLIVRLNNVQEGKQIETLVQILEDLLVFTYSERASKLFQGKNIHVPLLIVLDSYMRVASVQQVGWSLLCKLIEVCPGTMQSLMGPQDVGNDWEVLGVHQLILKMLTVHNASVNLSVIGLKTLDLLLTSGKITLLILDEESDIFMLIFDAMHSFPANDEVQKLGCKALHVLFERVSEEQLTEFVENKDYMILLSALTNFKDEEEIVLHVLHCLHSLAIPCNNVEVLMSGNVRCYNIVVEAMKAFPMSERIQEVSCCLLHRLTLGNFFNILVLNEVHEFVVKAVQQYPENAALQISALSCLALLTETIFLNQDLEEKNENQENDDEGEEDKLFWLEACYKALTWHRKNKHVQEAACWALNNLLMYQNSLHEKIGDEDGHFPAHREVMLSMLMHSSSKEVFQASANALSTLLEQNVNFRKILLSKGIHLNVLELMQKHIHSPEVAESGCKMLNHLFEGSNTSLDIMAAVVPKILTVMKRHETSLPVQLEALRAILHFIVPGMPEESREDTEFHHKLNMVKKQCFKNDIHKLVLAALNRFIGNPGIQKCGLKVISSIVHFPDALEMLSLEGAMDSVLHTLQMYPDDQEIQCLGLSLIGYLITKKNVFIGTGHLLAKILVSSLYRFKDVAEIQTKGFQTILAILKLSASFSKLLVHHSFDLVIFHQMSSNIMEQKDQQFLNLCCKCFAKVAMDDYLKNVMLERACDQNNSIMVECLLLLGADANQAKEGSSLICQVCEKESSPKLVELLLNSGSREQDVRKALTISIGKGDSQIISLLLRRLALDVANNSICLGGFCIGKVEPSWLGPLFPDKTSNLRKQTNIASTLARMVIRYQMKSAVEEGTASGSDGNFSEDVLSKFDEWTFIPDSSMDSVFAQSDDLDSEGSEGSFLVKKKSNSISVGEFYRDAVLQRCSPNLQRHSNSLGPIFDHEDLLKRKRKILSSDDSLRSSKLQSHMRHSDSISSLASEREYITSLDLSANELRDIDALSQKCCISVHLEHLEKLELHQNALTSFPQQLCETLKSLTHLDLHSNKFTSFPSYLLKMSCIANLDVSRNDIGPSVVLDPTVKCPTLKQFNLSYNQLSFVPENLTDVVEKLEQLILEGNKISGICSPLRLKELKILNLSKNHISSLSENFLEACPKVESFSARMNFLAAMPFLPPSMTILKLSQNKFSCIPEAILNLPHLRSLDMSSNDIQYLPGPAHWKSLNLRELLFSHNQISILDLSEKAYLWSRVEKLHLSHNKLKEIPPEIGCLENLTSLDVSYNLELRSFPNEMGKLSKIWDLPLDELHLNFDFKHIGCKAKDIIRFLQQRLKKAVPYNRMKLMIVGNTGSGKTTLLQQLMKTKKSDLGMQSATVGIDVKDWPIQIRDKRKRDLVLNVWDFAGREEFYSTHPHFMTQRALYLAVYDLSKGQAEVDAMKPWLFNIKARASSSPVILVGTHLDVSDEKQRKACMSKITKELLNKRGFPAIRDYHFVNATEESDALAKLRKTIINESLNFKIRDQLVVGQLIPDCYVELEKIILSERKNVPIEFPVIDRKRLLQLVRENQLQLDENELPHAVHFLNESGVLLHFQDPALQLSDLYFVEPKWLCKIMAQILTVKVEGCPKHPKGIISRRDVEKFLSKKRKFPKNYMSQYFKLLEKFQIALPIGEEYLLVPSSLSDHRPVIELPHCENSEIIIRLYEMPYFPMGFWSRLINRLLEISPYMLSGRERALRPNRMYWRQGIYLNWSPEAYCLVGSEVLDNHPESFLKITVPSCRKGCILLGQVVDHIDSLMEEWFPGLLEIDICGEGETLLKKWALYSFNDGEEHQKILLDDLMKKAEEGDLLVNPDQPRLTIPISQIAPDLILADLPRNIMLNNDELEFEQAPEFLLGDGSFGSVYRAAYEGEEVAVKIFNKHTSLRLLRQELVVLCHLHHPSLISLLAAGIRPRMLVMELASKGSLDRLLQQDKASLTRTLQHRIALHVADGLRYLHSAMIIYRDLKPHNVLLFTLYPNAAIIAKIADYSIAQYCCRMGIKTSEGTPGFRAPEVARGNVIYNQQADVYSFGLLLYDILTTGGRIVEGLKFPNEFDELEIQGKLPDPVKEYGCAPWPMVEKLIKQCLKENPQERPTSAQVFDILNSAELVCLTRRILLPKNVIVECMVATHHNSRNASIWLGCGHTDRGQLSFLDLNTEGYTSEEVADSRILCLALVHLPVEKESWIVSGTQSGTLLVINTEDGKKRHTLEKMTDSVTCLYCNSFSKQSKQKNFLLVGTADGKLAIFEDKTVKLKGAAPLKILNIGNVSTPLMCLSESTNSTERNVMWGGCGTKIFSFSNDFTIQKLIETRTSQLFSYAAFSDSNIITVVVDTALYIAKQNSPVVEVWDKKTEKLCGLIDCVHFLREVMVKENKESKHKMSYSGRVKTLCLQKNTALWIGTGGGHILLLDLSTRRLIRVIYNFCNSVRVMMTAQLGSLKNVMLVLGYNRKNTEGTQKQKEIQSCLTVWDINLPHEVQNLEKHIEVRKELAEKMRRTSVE
Chain of Dual specificity protein kinase CLK2 (P49760 whole entry): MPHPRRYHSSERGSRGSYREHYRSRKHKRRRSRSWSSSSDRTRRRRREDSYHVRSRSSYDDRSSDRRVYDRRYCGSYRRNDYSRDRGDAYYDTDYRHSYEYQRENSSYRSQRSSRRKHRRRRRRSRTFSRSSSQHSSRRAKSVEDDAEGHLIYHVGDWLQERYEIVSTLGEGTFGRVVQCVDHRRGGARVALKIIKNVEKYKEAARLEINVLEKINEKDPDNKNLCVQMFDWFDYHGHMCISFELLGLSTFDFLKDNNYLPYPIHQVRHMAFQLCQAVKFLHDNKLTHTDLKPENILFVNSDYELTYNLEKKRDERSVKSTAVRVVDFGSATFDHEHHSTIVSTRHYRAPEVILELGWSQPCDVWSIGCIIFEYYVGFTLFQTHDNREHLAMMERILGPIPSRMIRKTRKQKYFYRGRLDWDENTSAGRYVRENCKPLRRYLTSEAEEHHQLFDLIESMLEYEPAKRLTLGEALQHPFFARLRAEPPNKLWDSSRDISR
Chain of Sodium channel protein type 5 subunit alpha (Q14524 whole entry): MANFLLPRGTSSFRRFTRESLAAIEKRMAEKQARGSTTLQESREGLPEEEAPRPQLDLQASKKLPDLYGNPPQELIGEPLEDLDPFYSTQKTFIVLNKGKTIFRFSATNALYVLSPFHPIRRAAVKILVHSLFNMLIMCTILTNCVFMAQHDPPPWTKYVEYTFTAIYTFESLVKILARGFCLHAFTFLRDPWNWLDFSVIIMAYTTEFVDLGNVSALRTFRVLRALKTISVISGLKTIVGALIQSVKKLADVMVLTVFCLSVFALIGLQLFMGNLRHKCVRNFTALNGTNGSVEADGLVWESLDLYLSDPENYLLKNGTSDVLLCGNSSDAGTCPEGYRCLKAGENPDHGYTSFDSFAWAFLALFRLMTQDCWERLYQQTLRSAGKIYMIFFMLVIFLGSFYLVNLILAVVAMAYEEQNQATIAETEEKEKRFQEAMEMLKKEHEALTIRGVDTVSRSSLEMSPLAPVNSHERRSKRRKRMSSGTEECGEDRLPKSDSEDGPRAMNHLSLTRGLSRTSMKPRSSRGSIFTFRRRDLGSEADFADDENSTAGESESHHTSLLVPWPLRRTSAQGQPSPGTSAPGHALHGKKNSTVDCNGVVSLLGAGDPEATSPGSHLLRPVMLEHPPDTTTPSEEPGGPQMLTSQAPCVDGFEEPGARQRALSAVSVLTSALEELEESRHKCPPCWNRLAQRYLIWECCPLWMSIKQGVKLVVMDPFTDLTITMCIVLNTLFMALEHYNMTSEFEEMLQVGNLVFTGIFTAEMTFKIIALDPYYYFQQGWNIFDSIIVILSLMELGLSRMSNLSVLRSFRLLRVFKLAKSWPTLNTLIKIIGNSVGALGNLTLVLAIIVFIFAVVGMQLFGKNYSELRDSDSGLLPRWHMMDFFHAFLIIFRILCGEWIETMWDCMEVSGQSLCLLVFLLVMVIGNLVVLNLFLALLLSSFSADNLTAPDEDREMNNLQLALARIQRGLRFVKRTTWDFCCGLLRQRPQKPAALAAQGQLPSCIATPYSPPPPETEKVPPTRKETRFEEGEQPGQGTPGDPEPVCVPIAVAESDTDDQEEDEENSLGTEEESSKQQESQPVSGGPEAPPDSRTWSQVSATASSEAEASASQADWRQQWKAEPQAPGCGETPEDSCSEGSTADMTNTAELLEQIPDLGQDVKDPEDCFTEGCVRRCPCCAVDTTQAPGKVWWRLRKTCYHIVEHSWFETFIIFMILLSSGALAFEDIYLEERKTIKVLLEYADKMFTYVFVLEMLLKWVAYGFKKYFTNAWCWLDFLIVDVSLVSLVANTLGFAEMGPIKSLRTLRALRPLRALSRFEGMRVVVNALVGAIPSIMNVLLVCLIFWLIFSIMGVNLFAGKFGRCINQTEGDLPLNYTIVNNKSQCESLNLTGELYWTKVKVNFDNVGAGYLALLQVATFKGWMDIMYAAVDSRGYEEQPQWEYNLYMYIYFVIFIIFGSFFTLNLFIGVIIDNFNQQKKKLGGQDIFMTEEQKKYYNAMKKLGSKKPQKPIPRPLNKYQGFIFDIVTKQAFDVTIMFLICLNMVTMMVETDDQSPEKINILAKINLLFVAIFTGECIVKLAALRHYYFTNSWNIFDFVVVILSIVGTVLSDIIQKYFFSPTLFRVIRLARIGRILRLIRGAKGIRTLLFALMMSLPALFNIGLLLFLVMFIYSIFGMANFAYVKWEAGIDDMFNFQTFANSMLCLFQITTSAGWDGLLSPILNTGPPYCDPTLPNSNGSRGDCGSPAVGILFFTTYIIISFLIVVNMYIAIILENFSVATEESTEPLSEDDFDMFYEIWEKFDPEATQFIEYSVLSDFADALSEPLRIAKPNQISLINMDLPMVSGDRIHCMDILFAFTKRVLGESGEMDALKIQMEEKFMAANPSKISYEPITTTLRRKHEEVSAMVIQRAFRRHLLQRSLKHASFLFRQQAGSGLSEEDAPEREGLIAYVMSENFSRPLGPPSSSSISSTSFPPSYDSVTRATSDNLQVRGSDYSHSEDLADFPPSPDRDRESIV

Row | Compound | IC50 [1] [nM] | IC50 [2] [nM] | IC50 [3] [nM] | Ratio IC50 (Homo sapiens) | further results
1 | Cn1cc(-c2cccc(C(=O)Nc3cnn(C4CCC4)c3)n2)cn1 | 905 | 5960 | 53 | 112 | –
2 | Cn1cc(-c2cccc(C(=O)Nc3cc(N4CC[C@@H](C(C)(C)O)C4)cnc3C(F)(F)F)n2)cn1 | 21 | 62 | 17 | 4 | CL/F [4]: 4.8 mL/min/kg; CL [5]: 1029 mL/min/kg; Papp at 3 h, 1 µM (P-gp (rat Mdr1a) [6]): 29 ×10⁻⁶ cm/s; CL/F [7]: 6.7 mL/min/kg; MRT [8]: 9.4 h; efflux ratio at 3 h, 1 µM (P-gp (rat Mdr1a) [9]): 0.94; MRT [10]: 4.9 h; CL [11]: 271 mL/min/kg; Kp [12]: 0.4
3 | CC(C)(O)[C@@H]1CCN(c2cc(N)c(C(F)(F)F)cn2)C1 | – | – | – | – | Activity [13]: Toxic; Activity [14]: Toxic; Activity [15]: Toxic
4 | C[C@H]1CN(c2cc(NC(=O)c3cccc(-c4cnn(C)c4)n3)c(C(F)(F)F)cn2)CCN1C1COC1 | – | 8 | 1.5 | 5 | CL/F [7]: 2.7 mL/min/kg; MRT [10]: 2.2 h; CL [11]: 4081 mL/min/kg
5 | CC(C)(O)[C@@H]1CCN(c2cnc(C(F)(F)F)c(NC(=O)c3cccc(-c4cnn(CC5(C(F)(F)F)CC5)c4)n3)c2)C1 | 0.3 | 470 | 8 | 59 | CL/F [7]: 87 mL/min/kg; MRT [10]: 1.2 h
6 | C[C@@H]1[C@H](O)CCN1c1cc(NC(=O)c2cccc(-c3cnn(C)c3)n2)c(C(F)(F)F)cn1 | 3 | 86 | 5 | – | –
7 | C[C@@H]1CN(c2cc(NC(=O)c3cccc(-c4cnn(C)c4)n3)c(C(F)(F)F)cn2)C[C@H](C)O1 | 1.5 | 21 | 4 | 5 | –
8 | Cn1cc(-c2nccc(C(=O)Nc3cnn(C4CCC4)c3)n2)cn1 | 953 | 17200 | – | 505 | –
9 | CCn1cc(-c2cccc(C(=O)Nc3cc(N4CC[C@@H](C(C)(C)O)C4)cnc3C(F)(F)F)n2)cn1 | 7 | 30 | 40 | – | –
10 | Cn1cc(-c2cccc(C(=O)Nc3cnn(C4CCC4)c3)c2F)cn1 | 1650 | 716 | 70 | 10 | –
11 | Cn1cc(-c2cccc(C(=O)Nc3cc(N4CC(O)C4)ncc3C(F)(F)F)n2)cn1 | 7.5 | 64 | 4.8 | 13 | –
12 | C[C@@H]1[C@@H](O)CN1c1cc(NC(=O)c2cccc(-c3cnn(C)c3)n2)c(C(F)(F)F)cn1 | 2 | 12 | 2 | – | –
13 | Cc1nc(N)cc(N2CC[C@@H](C(C)(C)O)C2)n1 | – | – | – | – | Activity [13]: Non-Toxic; Activity [14]: Non-Toxic; Activity [15]: Non-Toxic
14 | CC(C)(O)[C@@H]1CCN(c2cnc(C(F)(F)F)c(NC(=O)c3cccc(-c4cnn(CC(F)(F)F)c4)n3)c2)C1 | 0.7 | 442 | 10 | 42 | CL/F [7]: 42 mL/min/kg; IC50 [16]: 30 µM; MRT [10]: 1.7 h; CL [11]: 2780 mL/min/kg
15 | Cn1cc(-c2nc(C(=O)Nc3cnn(C4CCC4)c3)cs2)cn1 | 271 | 119 | – | 8.5 | –
16 | Cn1cc(-c2cccc(C(=O)Nc3cc(N4CC5(C(C)(C)O)CC4C5)ncc3C(F)(F)F)n2)cn1 | 2 | 9.6 | 9 | – | –
17 | CC(C)(O)[C@@H]1CCN(c2cnc(C(F)(F)F)c(NC(=O)c3cccc(-c4cnn(C5CCC5)c4)n3)c2)C1 | 1.3 | 91 | 19 | 5 | CL/F [7]: 31.4 mL/min/kg; MRT [10]: 2.1 h
18 | CC(C)(O)[C@@H]1CCN(c2cnc(C(F)(F)F)c(N)c2)C1 | – | – | – | – | Activity [13]: Non-Toxic; Activity [14]: Non-Toxic; Activity [15]: Non-Toxic
19 | COC1CN(c2cc(NC(=O)c3cccc(-c4cnn(C)c4)n3)c(C(F)(F)F)cn2)C1 | 2.8 | 67 | 28 | 2.4 | –
20 | C[C@@H]1CN(c2cc(-c3n[nH]c4ccc(OC5(C)CC5)cc34)ncn2)C[C@H](C)O1 [MLi-2] | – | – | – | – | inhibition in vivo at 10 mg/kg [17]: 72%
21 | Cc1nc(NC(=O)c2cccc(-c3cnn(C)c3)n2)cc(N2CC[C@@H](C(C)(C)O)C2)n1 | 42 | 255 | 4 | – | –
22 | CC(C)(O)[C@@H]1CCN(c2cnc(C(F)(F)F)c(NC(=O)c3cccc(-c4cnn(CC5CC5)c4)n3)c2)C1 | 0.4 | 23 | 8.6 | 3 | CL/F [7]: 38 mL/min/kg; MRT [10]: 2.9 h; CL [11]: 78464 mL/min/kg
23 | Cc1cnc(N2C[C@@H](C)O[C@@H](C)C2)cc1NC(=O)c1cccc(-c2cnn(C)c2)n1 | 24 | 124 | 9 | 14 | –
